In ChEMBL document CHEMBL1150122, “A new cytotoxic epothilone from modified polyketide synthases heterologously expressed in Myxococcus xanthus” (J Nat Prod, 2002):
Calls of active or inactive are those of the source. The calls are words filed in the database; no cut-off is given here.

How the values were obtained:
[1] = tested on: HL-60; assay: Cytotoxicity against mitoxantrone-resistant human HL60 cells after 3 days by SRB assay; format: functional, cell-based; conditions: HL-60, 72 h
In short: (§1)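 Cells kept in RPMI 1640 with 10% FBS and 2 mM L-glutamine, 37 °C, 5% CO2. Trypsinized cells seeded at 5000–7500 per well; compound added 20 h later across 0.001–1000 nM in growth medium. After 3 days, fixed with 10% TCA (4 °C, 1 h), stained 0.2% SRB/1% acetic acid 20 min, dye extracted with 10 mM Tris base, absorbance read at 515 nm.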

[2] = tested on: NCI-H460; assay: Cytotoxicity against human NCI-H460 cells after 3 days by SRB assay; format: functional, cell-based; conditions: NCI-H460, 72 h; in short: as §1
[3] = tested on: SF-268; assay: Cytotoxicity against human SF268 cells after 3 days by SRB assay; format: functional, cell-based; conditions: SF-268, 72 h; in short: as §1
[4] = tested on: CCRF-CEM; assay: Cytotoxicity against camptothecin-resistant human CCRF-CEM cells after 3 days by SRB assay; format: functional, cell-based; conditions: 72 h; in short: as §1
[5] = tested on: NCI/ADR-RES; assay: Cytotoxicity against human NCI/ADR-RES cells after 3 days by SRB assay; format: functional, cell-based; conditions: 72 h; in short: as §1
[6] = tested on: CCRF-CEM; assay: Cytotoxicity against human CCRF-CEM cells after 3 days by SRB assay; format: functional, cell-based; conditions: 72 h; in short: as §1
[7] = tested on: HL-60; assay: Cytotoxicity against human HL60 cells after 3 days by SRB assay; format: functional, cell-based; conditions: HL-60, 72 h; in short: as §1
[8] = tested on: MCF7; assay: Cytotoxicity against human MCF7 cells after 3 days by SRB assay; format: functional, cell-based; conditions: MCF7, 72 h; in short: as §1
[9] = biological target: Tubulin (Homo sapiens) (UniProt P68371+Q9H4B7+P0DPH7+P68366+Q13509+Q71U36+P04350+Q3ZCM7+P07437+P68363+Q9BQE3+Q6PEY2+Q13885+Q9BVA1+Q9BUF5); assay: […] in human MCF7 cells at 1 uM after 2 hrs by SDS-PAGE; format: cell-based
In short: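 Confluent MCF-7 cells in 35 mm dishes treated with 1 μM compound for 0, 1 and 2 h at 37 °C. Lysates spun 18000g, 12 min, to separate soluble tubulin (supernatant) from polymerized tubulin (pellet).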

SMILES | IC50 [1] | IC50 [2] | IC50 [3] | IC50 [4] | IC50 [5] | IC50 [6] | IC50 [7] | IC50 [8] | Activity [9]
C/C1=C/C[C@@H](/C(C)=C/c2csc(C)n2)OC(=O)C[C@H](O)C(C)(C)C(=O)[C@H](C)[C@@H](O)[C@@H](C)CCC1 [EPOTHILONE D] | 10 nM | 8 nM | 14 nM | 15 nM | 30 nM | 22 nM | 8 nM | 8 nM | –
CC1=C/C[C@@H](/C(C)=C/c2csc(C)n2)OC(=O)C[C@H](O)C(C)(C)C(=O)[C@H](C)[C@@H](O)[C@@H](C)C\C=C\1 | 18 nM | 34 nM | 40 nM | 11 nM | 35 nM | 23 nM | 25 nM | 28 nM | Active
